We go through 13 compounds from ChEMBL document CHEMBL1153436, “2-Pyridyl P1'-substituted symmetry-based human immunodeficiency virus protease inhibitors (A-792611 and A-790742) with potential for convenient dosing and reduced side effects” (J Med Chem, 2009).

Series [1] relates to Human immunodeficiency virus 1. Briefly: Antiviral activity against HIV1 bearing protease gene with B26 mutation infected in human MT4 cells after 5 days by MTT assay. The series is classed as functional, organism-based. To be noted: Human immunodeficiency virus 1, MT4, 120 h.
For series [2], the system named is Human immunodeficiency virus 1. The experiment in a line: Antiviral activity against HIV1 bearing protease gene with P25 mutation infected in human MT4 cells after 5 days by MTT assay. To be noted: Human immunodeficiency virus 1, MT4, 120 h. The series is classed as functional, organism-based.
Series [3] has as its system Human immunodeficiency virus 1. Briefly: Antiviral activity against HIV1 bearing protease gene with A17 mutation infected in human MT4 cells after 5 days by MTT assay. To be noted: Human immunodeficiency virus 1, MT4, 120 h. The series is classed as functional, organism-based. The method, boiled down: (§1)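 HIV-1 A17 mutant clone carrying protease mutations L10F, V32I, M46I, I47V, Q58E and I84V, generated by in vitro serial passage under LPV/RTV. EC50 was determined in MT-4 cells. Wild-type reference strain was HIV-1 pNL4-3.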

Another series concerns Rattus norvegicus. Briefly: Toxicity in Gunn rat assessed as unconjugated-bilirubin level at 250 mg/kg coadministered with ritonavir measured on day 1. Also noted: dose 250 mg/kg. To be noted: in vivo. In kind it is organism-based. The procedure, abridged: (§2)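 Gunn rats (n = 8-10 per arm) dosed orally with compound in 5% ethanol/95% propylene glycol with p-toluenesulfonic acid, together with 50 mg/kg RTV. Plasma was sampled 4 h after the first and second doses. Drug was measured by HPLC and bilirubin […]. Change in bilirubin (mg/dL) reported as mean with SD.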

The next series has as its system Serum. The experiment in a line: Drug level in Gunn rat serum at 250 mg/kg coadministered with ritonavir measured on day 1. The arrangement: dose 250 mg/kg. As to conditions: in vivo. The series is classed as ADME, organism-based. The procedure, abridged:
as §2

The subject of series [4] is Human immunodeficiency virus 1. Briefly: Antiviral activity against wild-type HIV1 pNL4-3 infected in human MT4 cells after 5 days by MTT assay. To be noted: Human immunodeficiency virus 1, MT4, 120 h. The series is classed as functional, organism-based.
Series [5] concerns Human immunodeficiency virus 1. Briefly: Antiviral activity against wild-type HIV1 pNL4-3 infected in human MT4 cells after 5 days by MTT assay in presence of 50% human serum. In kind it is functional, organism-based. To be noted: Human immunodeficiency virus 1, MT4, 120 h.
Series [6] concerns Human immunodeficiency virus 1. Briefly: Fold resistance, ratio of EC50 for HIV1 bearing protease gene with A17 mutation to EC50 for wild-type HIV1 pNL4-3. The series is classed as functional. The method, boiled down:
as §1

Series [7] is described as follows: Half life in Sprague-Dawley rat at 5 mg/kg, iv. In kind it is ADME, organism-based. Also noted: dose 5 mg/kg, route intravenous. As to conditions: in vivo. The method, boiled down: (§3)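 Male Sprague-Dawley-derived rats (n = 3) dosed iv or by oral gavage with 5 mg/mL solutions in 5% dextrose containing 20% ethanol, 30% propylene glycol and methanesulfonic acid equivalents. Plasma was sampled at 10 time points over 8 h, extracted into ethyl acetate/hexane and analysed by reversed-phase HPLC with internal standard. AUC in µg·h/mL.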

The nature of series [8]: Clearance in Sprague-Dawley rat at 5 mg/kg, iv. In kind it is ADME, organism-based. The arrangement: dose 5 mg/kg, route intravenous. To be noted: in vivo. The procedure, abridged: as §3
Series [9] can be described thus: Oral bioavailability in Sprague-Dawley rat at 5 mg/kg. In kind it is ADME, organism-based. As to conditions: in vivo. The procedure, abridged: as §3
The nature of series [10]: AUC in Sprague-Dawley rat at 5 mg/kg, po. The series is classed as ADME, organism-based. The arrangement: dose 5 mg/kg, route oral. To be noted: plasma. The method, boiled down:
as §3

Series [11] is described as follows: AUC in Sprague-Dawley rat at 5 mg/kg, po in presence of ritonavir. The series is classed as ADME, organism-based. As to conditions: plasma. Also noted: dose 5 mg/kg, route oral. The procedure, abridged: as §3

For the compound `CC(C)CN(C[C@@H](O)[C@H](Cc1ccccc1)NC(=O)O[C@H]1CO[C@H]2OCC[C@H]21)S(=O)(=O)c1ccc(N)cc1`, the figures for the EC50 in series [1], in [2] and in series [3] were 587 nM, 515 nM and 338 nM, respectively.

For `COC(=O)N[C@H](C(=O)NN(Cc1ccccc1)C[C@H](O)[C@H](Cc1ccccc1)NC(=O)[C@@H](N1CCN(Cc2cccc(C)n2)C1=O)C(C)(C)C)C(C)(C)C`, the Activity in the series with Rattus norvegicus came to 0.429 mg/dL. For the same compound, the Drug uptake with Serum is 13.28 µg/mL.

Consider `COC(=O)N[C@H](C(=O)N[C@@H](Cc1ccccc1)C[C@H](O)[C@H](Cc1ccccc1)NC(=O)[C@@H](N1CCN(Cc2cccc(C)n2)C1=O)C(C)(C)C)C(C)(C)C`, for which the Activity in the series with Rattus norvegicus was found to be 0.195 mg/dL. In addition, the Drug uptake in the series with Serum came out at 18.68 µg/mL. For the same compound, the figures for the EC50 in series [4], in series [5] and in series [3] were 13 nM, 179 nM and 88 nM, respectively. Also, in series [6], the “Ratio EC50” value is listed as 7.

Turning to `COC(=O)N[C@H](C(=O)N[C@@H](Cc1ccc(-c2ccccn2)cc1)C[C@H](O)[C@H](Cc1ccccc1)NC(=O)[C@@H](N1CCN(Cc2ccccc2N)C1=O)C(C)(C)C)C(C)(C)C`, the EC50 in [4] is 4 nM; in [5], 20 nM; in series [3] it was 21 nM. In addition, the “Ratio EC50” value in series [6] was found to be 5. The same compound showed a half-life in series [7] of 1.2 h. In addition, in series [8], the clearance was 33.2 mL/min/kg. This compound gave a bioavailability in series [9] of 2.9%. For the same compound, the AUC amounted to 80 ng·h/mL in series [10] and 1250 ng·h/mL in series [11].

For the compound `COC(=O)N[C@H](C(=O)N[C@H](Cc1ccc(-c2ccccn2)cc1)C[C@H](O)[C@H](Cc1ccccc1)NC(=O)[C@@H](N1CCN(Cc2csc(C)n2)C1=O)C(C)(C)C)C(C)(C)C`, the EC50 in series [4] was found to be 3 nM; in [5] it was 15 nM; in [3], 12 nM. Moreover, the “Ratio EC50” value in series [6] turned out to be 4. The compound further showed a half-life in series [7] of 0.4 h. The compound also showed a clearance in series [8] of 31 mL/min/kg. This compound also gave a bioavailability in series [9] of 5.9%. Moreover, the area under the curve (AUC) is 160 ng·h/mL in series [10] and 1980 ng·h/mL in series [11].

In the case of `COC(=O)N[C@H](C(=O)N[C@@H](Cc1ccc(-c2ccccn2)cc1)C[C@H](O)[C@H](Cc1ccccc1)NC(=O)[C@@H](N1CCN(Cc2cccc(C)c2)C1=O)C(C)(C)C)C(C)(C)C`, the EC50 in series [4] came to 5 nM; in [5], 25 nM; in series [3] it was 41 nM. The “Ratio EC50” value in [6] turned out to be 8. Also, in [7], the half-life was 1.4 h. Also, in series [8], the clearance was 29.3 mL/min/kg. Moreover, the bioavailability in series [9] worked out at 0.8%. Besides, the AUC in series [10] amounted to 20 ng·h/mL; in series [11] it was 2700 ng·h/mL.

For `COC(=O)N[C@H](C(=O)N[C@@H](Cc1ccc(-c2ccccn2)cc1)C[C@H](O)[C@H](Cc1ccccc1)NC(=O)[C@@H](N1CCN(Cc2ccccc2OC)C1=O)C(C)(C)C)C(C)(C)C`, the values for the concentration giving a half-maximal response (EC50) in series [4], in series [5] and in series [3] were 4 nM, 17 nM and 49 nM, respectively. In addition, the “Ratio EC50” value in series [6] amounted to 12. This compound showed a half-life in [7] of 1.2 h. In series [8], this compound gave a clearance of 36 mL/min/kg. Moreover, the bioavailability in series [9] stood at 3.1%. Moreover, the AUC in series [10] stood at 70 ng·h/mL; in series [11], 9380 ng·h/mL.

Take `COC(=O)N[C@H](C(=O)N[C@@H](Cc1ccc(-c2ccccn2)cc1)C[C@H](O)[C@H](Cc1ccccc1)NC(=O)[C@@H](N1CCN(Cc2ccnc3ccccc23)C1=O)C(C)(C)C)C(C)(C)C`: the EC50 in [4] came out at 4 nM; in series [5], 19 nM; in series [3] it was 2 nM. The “Ratio EC50” value in series [6] is listed as less than 1. The half-life in series [7] is 1.1 h. In [8], this compound showed a clearance of 30 mL/min/kg. Further, the bioavailability in series [9] stood at 0.6%. Moreover, the AUC is 20 ng·h/mL in series [10] and 2860 ng·h/mL in series [11].

`COC(=O)N[C@H](C(=O)N[C@@H](Cc1ccc(-c2ccccn2)cc1)[C@@H](O)C[C@H](Cc1ccccc1)NC(=O)[C@@H](N1CCN(Cc2cccc(C(C)(C)O)n2)C1=O)C(C)(C)C)C(C)(C)C`: the EC50 in series [4] amounted to 4 nM; in [5], 19 nM; in series [3], 2 nM. For the same compound, in series [6], the “Ratio EC50” value is reported as less than 1. For the same compound, the half-life in series [7] was 0.9 h. Further, in [8], the clearance is 16.7 mL/min/kg. The bioavailability in series [9] was determined as 17%. Moreover, the exposure (AUC) was determined as 880 ng·h/mL in series [10] and 1820 ng·h/mL in series [11].

As for `COC(=O)N[C@H](C(=O)N[C@@H](Cc1ccc(-c2ccccn2)cc1)[C@@H](O)C[C@H](Cc1ccccc1)NC(=O)[C@@H](N1CCN(Cc2csc(C)n2)C1=O)C(C)(C)C)C(C)(C)C`, the figures for the half-maximal effective concentration (EC50) in series [4], in [5] and in series [3] were 3 nM, 34 nM and 2 nM, respectively. The “Ratio EC50” value in [6] is given as less than 1. The same compound had a half-life in series [7] of 0.5 h. The clearance in series [8] is 31.7 mL/min/kg. In [9], this compound had a bioavailability of 11.2%. The figures for the area under the curve (AUC) in [10] and in series [11] were 320 ng·h/mL and 8400 ng·h/mL, respectively.

`COC(=O)N[C@H](C(=O)N[C@@H](Cc1ccc(-c2ccccn2)cc1)C[C@H](O)[C@H](Cc1ccccc1)NC(=O)[C@@H](N1CCN(Cc2cccc(C)n2)C1=O)C(C)(C)C)C(C)(C)C`: the Activity in the series with Rattus norvegicus was found to be 0.233 mg/dL. For the same compound, in the series with Serum, the Drug uptake was determined as 5.83 µg/mL. In addition, the values for the EC50 in [4], in [5] and in [3] were 13 nM, 62 nM and 15 nM, respectively. Moreover, the “Ratio EC50” value in series [6] is on record as 1.

With `COC(=O)N[C@H](C(=O)N[C@@H](Cc1ccccc1)[C@@H](O)CN(Cc1ccc(-c2ccccn2)cc1)NC(=O)[C@@H](NC(=O)OC)C(C)(C)C)C(C)(C)C` [ATAZANAVIR], the EC50 is 74 nM in series [1], 298 nM in [2], 3 nM in series [4] and 250 nM in [3].

Consider `Cc1cccc(C)c1OCC(=O)N[C@@H](Cc1ccccc1)[C@@H](O)C[C@H](Cc1ccccc1)NC(=O)[C@H](C(C)C)N1CCCNC1=O` [LOPINAVIR], for which the concentration for a half-maximal effect (EC50) in [1] is 3790 nM; in [2], more than 10000 nM; in [5], 152 nM; in series [3], 1060 nM. For the same compound, the “Ratio EC50” value in series [6] was determined as 59.
